# This is a sample that favours compounds with a hit; in the whole collection about 4.5% have one here.
# AHR activator – AHR activators, primary screen, cell-based, luminescence, luciferase reporter, human. AHR-responsive luciferase reporter cells. Aryl hydrocarbon receptor (Homo sapiens), P35869. hit rate 2.5% among 320,000. activation, % at 5 µM; in the data active = activation above about 47%;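 note: 0% = vehicle wells and 100% = reference agonist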
# Target sequence (P35869 whole entry, looked up): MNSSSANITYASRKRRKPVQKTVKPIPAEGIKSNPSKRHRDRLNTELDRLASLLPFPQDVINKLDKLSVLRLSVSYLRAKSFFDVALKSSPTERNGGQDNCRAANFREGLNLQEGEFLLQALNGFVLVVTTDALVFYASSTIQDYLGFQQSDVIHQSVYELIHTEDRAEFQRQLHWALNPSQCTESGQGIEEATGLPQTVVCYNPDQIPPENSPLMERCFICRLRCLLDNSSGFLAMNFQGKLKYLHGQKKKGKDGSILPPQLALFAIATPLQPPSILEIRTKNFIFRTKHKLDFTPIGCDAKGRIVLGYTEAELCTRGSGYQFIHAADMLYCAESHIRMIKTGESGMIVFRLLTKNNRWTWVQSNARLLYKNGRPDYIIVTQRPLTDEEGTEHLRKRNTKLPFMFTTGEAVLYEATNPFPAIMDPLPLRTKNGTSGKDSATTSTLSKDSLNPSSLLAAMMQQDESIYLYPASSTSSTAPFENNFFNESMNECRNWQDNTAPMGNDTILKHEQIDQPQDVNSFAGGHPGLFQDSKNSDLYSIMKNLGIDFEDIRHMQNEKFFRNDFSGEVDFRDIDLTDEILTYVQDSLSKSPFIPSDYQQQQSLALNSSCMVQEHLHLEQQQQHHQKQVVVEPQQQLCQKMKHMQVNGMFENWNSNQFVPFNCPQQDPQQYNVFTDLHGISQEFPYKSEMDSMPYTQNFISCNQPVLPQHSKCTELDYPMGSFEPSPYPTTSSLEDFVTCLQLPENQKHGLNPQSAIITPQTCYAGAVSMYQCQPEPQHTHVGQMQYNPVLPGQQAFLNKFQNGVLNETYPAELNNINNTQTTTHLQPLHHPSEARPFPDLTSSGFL
# PERK inhibitor – block of dimerizer-induced PERK translation repression, primary screen, PERK inhibitor project, CHO PERK-DD cells, SEAP luminescence, HTS; AID 1416, 2008; CHO PERK-DD fusion, SEAP luminescence translation reporter; inhibition, % at 5.6 µM; hit rate 0.17% among 220,000; Eukaryotic translation initiation factor 2-alpha kinase 3 (Homo sapiens), Q9NZJ5;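 active = inhibition above the mean inhibition of all tested compounds plus 3 SD, set separately per screening campaign, cut at about 2.9% in these data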;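 note: PERK kinase domain activated by AP20187 dimerizer at 100 nM; 0% = DMSO with dimerizer and 100% = rapamycin at 8.4 µM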
# MDM2 E3 inh – MDM2-luciferase reporter signal enhancers, primary screen, MDM2 E3 ligase inhibitor project, cell-based, luminescence, 1536-well; E3 ubiquitin-protein ligase Mdm2 (Homo sapiens), Q00987; cell-based MDM2 ubiquitination luciferase reporter, 2 h; 0 = plate control, 100 = twice control, blank-subtracted; signal enhancement, % at 5 µM; hit rate 0.11% among 210,000;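 active = signal enhancement of 30% or more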;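 note: luminescence tracks abundance of the self-degrading MDM2-luciferase fusion protein; higher signal means inhibition of MDM2 E3 ligase activity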
#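 Material: Stable MDM2–luciferase fusion reporter cells | Amount: 2000 cells seeded into each well | Dosing: One concentration, 5 µM, with 0.2% DMSO | Incubation: 4 h cell settling then 2 h compound exposure, 37 °C | Measured by: Luciferase luminescence | Read-out basis: % enhancement relative to plate controls after blank subtraction | Benchmarks: Control and blank well means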
# STAT1 act – STAT1 signaling activators, primary screen, cell-based, HTS, luciferase reporter; hit rate 2.6% among 200,000; NIH 3T3 STAT1-luciferase reporter, IFN-gamma, luminescence; 100% = IFN-gamma alone, no compound; activation (% of control), % at 5.5 µM; AID 932, 2007;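 active = activation above the screen-wide mean activation plus 3 SD, cut at about 130% in these data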;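 note: raw ratio to IFN-gamma control signal so 100% means no change and 0% no light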
# APP 5'UTR act – activators of APP 5'UTR luciferase reporter, primary screen, SH-SY5Y cells; SH-SY5Y APP 5'UTR luciferase reporter, luminescence; zero percent = DMSO vehicle wells; activation, % at 2 µM; hit rate 1% among 190,000;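 active = activation above a set limit, based on mean plus 3 SD of controls, cut at about 140% in these data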
# NF-kB expr up – activators of NF-kB expression in neurons, primary screen, cell-based, HTS; human neuronal cells, NF-kB reporter expression; hits give high values; fold change at 12.5 µM; hit rate 1.6% among 190,000; AID 1239, 2008; in the data active = fold change above about 3.3
# * marks the source's active call; other numbers are inactive results; . = no result shown.
SMILES,AHR activator,PERK inhibitor,MDM2 E3 inh,STAT1 act,APP 5'UTR act,NF-kB expr up
O=C(NNc1cccc(Cl)n1)Nc1ccccc1Cl,4,2,-10,96,17,1.1
Cc1cccc(/C=N\NC(=O)c2csnn2)c1,70*,1,-26,127,-3,2
O=C(Nc1ccccn1)Nc1cccs1,13,1,-12,132*,24,1.4
CCN1/C(=C/c2ccc3cc(C)cc(C)c3[n+]2CC)Sc2cc(C)ccc21,.,0,-31,83,-61,0.92
CC(C)Oc1ccc(C(=O)Nc2ccc(NC(=O)c3ccco3)c(Cl)c2)cc1,-3,0,-1,114,33,1.1
O=C(Nc1ccc(SC(F)(F)F)cc1)c1ccccn1,-3,-1,-39,76,150*,1.2
O=C(NCc1cccc(Cl)c1)C1CCCN(c2ncnc3c2nc2n3CCCCC2)C1 (stereo unspecified),1,.,.,.,.,.
COc1ccccc1NC(=O)Cc1nn(C)c(=O)c2ccccc12,64*,-1,-12,85,8,0.83
O=C(Nc1nc(-c2ccccn2)cs1)C1CC1,16,1,-5,116,3,1.6
O=C(NCCN1CCOCC1)/C(=C\c1ccc(F)cc1)NC(=O)c1ccccc1,1,.,.,.,.,.
COc1cccc(CNC(=O)CCCn2nc(C)n3c(cc4sccc43)c2=O)c1,-3,.,.,.,.,.
Oc1ccc(NCc2cccc(OCc3ccc(F)cc3)c2)cc1,11,0,-7,129*,-3,1.4
COc1cccc(Nc2nc(-c3sc(N)nc3C)cs2)c1,105*,1,4,102,.,0.79
CN(C)c1ccc(NC(=O)c2sc(SCC(=O)Nc3nccs3)nc2N)cc1,78*,0,-2,108,77,0.88
COc1ccccc1NC(=O)CCCN1C(=O)C2CC=CCC2C1=O (stereo unspecified),9,.,.,.,.,.
CCN1CC=C2C(C#N)=C(N)C(C#N)(C#N)C(c3cc(Cl)ccc3Cl)C2C1 (stereo unspecified),11,1,-9,97,0,1
Clc1cccc2sc(N3CCCCC3)nc12,1,0,2,123,36,2.5
CCCCCC1=NN2C(=O)CC(=O)N=C2S1,0,0,.,.,.,.
O=C(NCCc1ccc(F)cc1)c1cc(-c2ccncc2)nc2ccccc12,.,0,-1,.,.,.
CCOC(=O)C1=C(C)NC(=O)NC1c1ccc(N2CCC(c3ccccc3)=N2)cc1 (stereo unspecified),57*,1,-12,113,24,1.2
Cc1c(C#N)c(O)n(C)c(=O)c1N=Nc1ccc(S(N)(=O)=O)cc1,.,-1,-89,141*,-1,1.1
Cc1ccc(NC(=O)OC(C)CNC(=O)Oc2cccc(C)c2)cc1 (stereo unspecified),9,1,-9,140*,45,1.7
COc1ccccc1NC(=O)c1ccc2snnc2c1,-1,-1,-23,111,1,1.9
Cc1nc2c(-c3ccccc3)c[nH]n2c(=O)c1Cc1ccccc1,7,0,-3,142*,92,1.1
CC(C)N1CCc2c(sc(NC(=S)NC(=O)c3ccccc3)c2C#N)C1,25,0,-9,134*,30,0.45
SMILES,AHR activator,PERK inhibitor,MDM2 E3 inh,STAT1 act,APP 5'UTR act,NF-kB expr up
Cc1nn(-c2ccccc2)c(Cl)c1/C=N/NC(=O)c1ccncc1,10,0,-10,.,.,.
Fc1ccc(-c2csc(-c3ccccn3)n2)cc1F,8,0,-11,140*,9,2.8
Cc1ccc(-c2cnn(-c3cccc([N+](=O)[O-])c3)c2N)cc1,-6,2,-3,142*,96,2.9
CCN(C(=O)CSc1nc(C)c(C)c(C)n1)C1CCS(=O)(=O)C1 (stereo unspecified),-1,.,.,.,.,.
Cc1ccc(NC(=O)c2noc3c2CCC3)cc1C,.,0,-64,108,182*,8.3*
O=C1NC2(CCCC2)Oc2ccccc21,2,1,-26,95,23,3.5*
O=c1c2[nH]c3ccc(F)cc3c2ncn1CCCN1CCOCC1,14,0,-8,98,1,1.2

# Source: PubChem BioAssay (several laboratories)
